NALP3 yeast inh = inhibitors of NALP3 inflammasome in yeast | Yeast reconstituted NLRP3/ASC/caspase-1, beta-gal luminescence, 24 h | inhibition, % at 10 µM | actives 0.39% (n = 330,000) | AID 2825;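 active = inhibition of 50% or more; inactive = inhibition below 50%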
ALR H2O2 inh = human ALR oxidase inhibition via reduced H2O2; P55789; purified ALR, DTT oxidation, H2O2 HRP-luminol luminescence; inhibition, % (no concentration beside the values); actives 3.8% (n = 290,000);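 active = mean replicate inhibition above about 79%, with every replicate also reaching it, limit read from the data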
Target sequence (P55789 whole entry, looked up): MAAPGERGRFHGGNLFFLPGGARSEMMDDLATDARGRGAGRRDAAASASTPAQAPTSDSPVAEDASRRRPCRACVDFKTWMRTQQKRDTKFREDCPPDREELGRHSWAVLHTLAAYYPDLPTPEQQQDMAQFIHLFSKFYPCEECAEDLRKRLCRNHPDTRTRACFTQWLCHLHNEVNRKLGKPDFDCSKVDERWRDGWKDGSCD
NALP1 inh = NALP1 inhibition. inhibition, % at 10 µM. S. cerevisiae NALP1/ASC/caspase-1 growth, X-gal OD620, 72 h. AID 2071. actives 0.61% (n = 280,000); in the data active = inhibition mostly above about 24%, no sharp cut-off; inactive = mostly below about 32%
UCH37 DUB inh = inhibitors of human deubiquitinating enzyme UCH37; Q9Y5K5; purified proteasome/UCH37, Ub-AMC cleavage fluorescence; inhibition, % (concentration not given with the values); actives 0.33% (n = 330,000);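 active = mean inhibition over replicate wells above about 20%, limit read from the data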
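Material: Human UCH37 enzyme supplied as purified proteasome complex | Schedule: 30 min preincubation with enzyme, 25 min cleavage at room temperature | Detection: AMC fluorescence 355/460 nm | Measure: % inhibition of Ub-AMC cleavage fluorescence | Controls: Wells without proteasome as full block, compound-free enzyme plus substrate as uninhibited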
Calb FLC = affects C. albicans growth with fluconazole. C. albicans CaCi-2 + fluconazole, Alamar Blue growth, 48 h. growth inhibition, % (no concentration beside the values). actives 0.57% (n = 300,000). AID 1979;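 active = growth inhibition above about 58% in most replicates, limit read from the data, passing the limit was not always enough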;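 note: all wells also contain fluconazole at 8 µg/ml as a sub-toxic cotreatment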
ATG4B inh = ATG4B (human) cysteine protease inhibition | Q9Y4P1 | ATG4B cleavage of LC3-PLA2, NBD-HPC fluorescence, 1 h | inhibition, % at 8.33 µM | actives 0.51% (n = 340,000) | AID 504462; in the data active = inhibition above about 40%
Target sequence (Q9Y4P1 whole entry, looked up): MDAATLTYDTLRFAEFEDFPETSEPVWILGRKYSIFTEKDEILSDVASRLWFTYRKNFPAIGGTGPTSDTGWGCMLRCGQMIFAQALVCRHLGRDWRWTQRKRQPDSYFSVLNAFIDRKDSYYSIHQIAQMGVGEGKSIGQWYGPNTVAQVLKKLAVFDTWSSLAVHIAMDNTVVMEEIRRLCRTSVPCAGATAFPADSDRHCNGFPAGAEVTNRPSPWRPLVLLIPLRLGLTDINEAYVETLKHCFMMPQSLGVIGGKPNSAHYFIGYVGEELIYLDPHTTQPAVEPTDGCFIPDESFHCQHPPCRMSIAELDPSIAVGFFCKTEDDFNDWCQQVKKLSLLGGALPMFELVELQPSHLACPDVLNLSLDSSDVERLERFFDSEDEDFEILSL
Hits are given with their value; – = inactive; · = not tested or not shown. An excerpt weighted towards active compounds, which were near 4.8% of everything screened.

SMILES	NALP3 yeast inh	ALR H2O2 inh	NALP1 inh	UCH37 DUB inh	Calb FLC	ATG4B inh
Nc1nnnn1CC(=O)NN=Cc1ccccn1	·	·	·	–	·	·
O=C(NN=Cc1ccccn1)c1ccc(NC(=O)c2ccccc2Cl)cc1	·	·	·	–	·	·
C#CCOCCOCCOCCNc1nc(N2CCN(C(=O)CCCCCCCCCCNC(=O)[C@H](CO)n3cc(CCCCCN)nn3)CC2)nc(N2CCN(C(=O)CCCCCCCCCCNC(=O)[C@H](CCCN=C(N)N)n3cc(C[C@@H](C)CC)nn3)CC2)n1	–	–	·	·	·	·
CCc1ccc(NC(=O)C(C)Sc2nc(-c3ccco3)c(C#N)c(=O)[nH]2)cc1 (centres undefined)	–	98	–	–	–	–
Cc1cc(C)n(-c2nc(NCCN(C)C)c3c4c(sc3n2)CCCC4)n1	–	·	–	–	79.7	–
COc1cccc(C(=O)NN=C(C)c2ccc(NC(=O)Cc3ccccc3)cc2)c1OC	·	·	·	–	·	·
CC(=NO)c1ccc2c(c1)Cc1cc([N+](=O)[O-])ccc1-2	·	·	·	·	·	–
COC(=O)/C=C1\N/C(=N\c2nc(C)cc(C)n2)N(c2ccccc2)C1=O	–	97	–	–	–	–
Cc1noc(/C=C/c2ccccn2)c1[N+](=O)[O-]	–	–	41.1	–	84.8	–
Fc1cccc(CSc2ccc(-c3ccco3)nn2)c1	–	–	–	–	–	–
c1ccc(CSc2nnc(Cc3ccccc3)o2)cc1	–	·	–	–	–	–
Nc1cc(=O)[nH]c(SCC(=O)Nc2ccc3c(c2)CCC3)n1	–	90	–	–	–	–
O=C(NCc1ccccn1)c1cccc(S(=O)(=O)Nc2ccc(SC(F)F)cc2)c1	–	98	·	–	–	–
CCN(CC)c1ccc(NC(=S)NC(=O)c2cccs2)cc1	–	98	–	–	–	–
CN(N=Cc1cc(Br)cc(Br)c1O)c1ccccc1	·	·	·	–	·	·
Cc1ccc(F)cc1S(=O)(=O)NCc1ccc(N2CCN(C)CC2)cc1	–	–	31	–	–	–
COc1ccc(Br)cc1CNc1ccc2[nH]c(=O)[nH]c2c1	–	99	–	–	–	–
ClC(Cl)(Cl)c1nc2ccccc2n2nncc12	–	–	37	·	–	–
CCCNC(=O)c1ccc2snnc2c1	–	–	–	–	–	–
COc1cc(C2/C(=C(\O)c3cc(C)ccc3C)C(=O)C(=O)N2CCN(C)C)ccc1O (centres undefined)	–	–	–	–	–	–
CC(C)C(c1nnnn1Cc1ccc(F)cc1)N1CCN(c2ccc(O)cc2)CC1 (centres undefined)	–	100	–	–	–	–
Cc1c(C(=O)c2ccc(N(C)C)cc2)c2ccccn2c1CCC#N	–	98.2	–	–	–	–
OC(CNCCc1ccccc1)COc1ccc(OCC(O)CNCCc2ccccc2)cc1 (centres undefined)	–	–	–	–	–	–
O=C(CSc1nc(O)cc(=O)[nH]1)Nc1ccc2c(c1)CCC2	–	99	–	–	–	–
N#CCC(=O)Nc1sc2c(c1C(N)=O)CCCC2	–	89.7	–	–	–	–
SMILES	NALP3 yeast inh	ALR H2O2 inh	NALP1 inh	UCH37 DUB inh	Calb FLC	ATG4B inh
CCn1ncc(C=NNC(=O)c2cc(-c3ccc(C)cc3C)nc3ccccc23)c1C	·	·	·	–	·	·
O=C(CCl)N1c2ccccc2CCc2ccccc21	–	–	–	·	84	·
COc1ccc(-c2nc(CS(=O)CC(=O)NCc3ccco3)c(C)o2)cc1 (centres undefined)	–	99	–	–	–	–
CC(=NNc1ccc(F)cc1)c1ccc(Cl)s1	·	·	·	–	·	·
COCCn1c(=O)[nH]c(=O)c2c1nc(-c1ccc(-c3ccc(Cl)cc3[N+](=O)[O-])o1)n2Cc1ccccc1	–	·	–	–	–	–
CC(=NNC(=O)c1cc(C)nc2ccccc12)c1ccccn1	·	·	·	–	·	·
Cc1ccc(S(=O)(=O)Nc2ccc(O)c3cccnc23)cc1	–	95	–	–	–	–
O=[N+]([O-])c1cccc(C(=Nc2ccc(Cl)cc2)NO)c1	–	84.9	·	–	–	–
COc1ccc(N2CCN(CCCNC(=O)CCCn3c(=O)[nH]c4ccsc4c3=O)CC2)cc1	–	93	–	–	–	–
COc1cc(/C=N/Nc2ccc(F)cc2F)cc(OC)c1OC	–	–	–	·	125.9	–
CCOC(=O)C1=C(C)N=c2sc(=Cc3ccc(OCC(=O)O)cc3)c(=O)n2C1c1ccc(OC(C)C)cc1 (centres undefined)	·	·	·	–	·	·
O=C(Nc1ccccc1)/C(=C/c1ccccc1)c1ccccc1	–	–	–	–	–	–
Cc1onc(-c2ccccc2)c1C(=O)Nc1nc2c(s1)CCCC2	–	–	·	–	–	–
CCOC(=O)c1ccccc1NC(=O)COC(=O)CCCOc1ccccc1	–	–	·	–	–	–
CCN(CC)c1ccc(N=Cc2ccccc2[N+](=O)[O-])cc1	–	87	–	–	–	55
CCOc1ccc(NC(=O)CSc2nnc(C)n2CC)cc1	–	–	–	–	–	–
COC(=O)c1sc(-c2ccc(Cl)cc2)cc1NC(=O)CSCC(=O)O	–	–	·	–	–	–
Cc1cc2c(cc1C)NC(c1cccnc1)C1=C(CC(C)(C)CC1=O)N2 (centres undefined)	–	93.9	–	–	–	–
Cc1oc(-c2ccc(Cl)cc2)nc1CS(=O)CC(=O)NCCN1CCCCCC1 (centres undefined)	–	99	–	–	–	–
Cn1cccc1C=NNC(=O)CSc1nc2ccccc2n1C	·	·	·	–	·	·
COc1ccccc1-c1n[nH]c(=S)n1-c1ccccc1	–	93	–	–	–	–
Cc1ccccc1Nc1c(-c2ccc(N3CCOCC3)cc2)nc2cnccn12	–	·	·	–	–	–
Cn1ccnc1SCc1cn2ccccc2n1	–	94	–	–	–	–
COc1ccc(NC(=O)/C(Cl)=C(/Cl)S(=O)Cc2ccccc2)cn1 (centres undefined)	–	–	–	–	–	–
Cc1ccc(C2C(C#N)=C(N)OC3=C2C(=O)CC(C)(C)C3)s1 (centres undefined)	–	–	·	–	–	–
SMILES	NALP3 yeast inh	ALR H2O2 inh	NALP1 inh	UCH37 DUB inh	Calb FLC	ATG4B inh
COc1ccc(C(=O)O)cc1S(=O)(=O)Nc1ccc(N2CCCCC2)cc1	–	96	·	–	·	–
S=C(NCCc1ccccc1)NN=Cc1ccccc1Cl	·	·	·	–	·	·
CCn1c(C)nc2cc(C(=O)NNC(=S)Nc3ccc(Cl)cc3)ccc21	–	87	·	–	–	–
CC1Cc2nc(SCC(=O)Nc3ccc(F)cc3)n(C)c(=O)c2S1 (centres undefined)	–	98	–	–	–	–
c1csc(-c2ncc3ccccn23)c1	–	–	–	–	–	–
CCN=c1scc(C)n1/N=C/c1ccsc1	–	98.8	–	·	–	–
NS(=O)(=O)c1cccc(NC(=S)NCc2ccc3c(c2)OCO3)c1	–	–	–	–	116	–
CCCCN(CCCNC(=O)c1c(C)cc(=O)oc1C)c1ccccc1	–	99	–	–	–	–
Cc1nc2ccc(C(=O)NN=Cc3cc([N+](=O)[O-])ccc3O)cc2[nH]1	·	·	·	–	·	·
CCn1nc(C)c(C=NNC(=O)c2ccoc2C)c1C	·	·	·	–	·	·
CC(=NNC(=O)C(C)n1nc(C)c([N+](=O)[O-])c1C)c1ccccc1O (centres undefined)	·	·	·	–	·	·
O=C(N/N=C/c1ccc(O)c(O)c1)c1cccc(S(=O)(=O)N2CCCCC2)c1	–	99	–	·	–	–
O=C1CCCC/C1=N\Nc1ccc(C2CCCCC2)cc1	–	98	–	·	–	·

Compound activity: PubChem, several laboratories
